Measured values from ChEMBL document CHEMBL2021912, “Synthesis, cytotoxicity and apoptosis of cyclotriphosphazene compounds as anti-cancer agents” (Eur J Med Chem, 2012).
The source made the active and inactive calls. The rule behind the calls is not given here.

What was measured:
HT-29 [1] = assay: Induction of apoptosis in human HT-29 cells assessed as early apoptotic cells level after 24 hrs by annexin V-FITC and propidium iodide staining based flow cytometry; assay type: functional
Summary of the method: (§1)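 HT-29 seeded at 2-3 × 10^6 per flask in 10% FBS-DMEM, treated 24 h at several concentrations; etoposide (12.5–50 µg/mL) positive control; cells in HEPES pH 7.4/NaCl/CaCl2 buffer stained with annexin V-FITC 100 ng/mL and PI 0.1 µg/mL, 15 min room temperature, dark; flow cytometry quadrants; three experiments in duplicate.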

HT-29 [2] = assay: Induction of apoptosis in human HT-29 cells assessed as late apoptotic cells level after 24 hrs by annexin V-FITC and propidium iodide staining based flow cytometry; assay type: functional; summary of the method: as §1
HT-29 [3] = assay: Induction of apoptosis in human HT-29 cells assessed as necrotic cells level after 24 hrs by annexin V-FITC and propidium iodide staining based flow cytometry; assay type: functional; summary of the method: as §1
Pseudomonas aeruginosa = assay: Antibacterial activity against Pseudomonas aeruginosa ATCC 27853 after 18 to 24 hrs by broth microdilution method; assay type: functional; settings: read-out: ID50 (the source's name)
Escherichia coli = assay: Antibacterial activity against Escherichia coli ATCC 35218 after 18 to 24 hrs by broth microdilution method; assay type: functional; settings: read-out: ID50 (the source's name)
Staphylococcus aureus = assay: Antibacterial activity against Staphylococcus aureus ATCC 25923 after 18 to 24 hrs by broth microdilution method; assay type: functional; settings: read-out: ID50 (the source's name)
Candida albicans = assay: Antifungal activity against Candida albicans ATCC 10231 after 48 hrs by broth microdilution method; assay type: functional; settings: ATCC 10231, 48 h, read-out: ID50 (the source's name)
HT-29 [4] = assay: Cytotoxicity against human HT-29 cells after 24 hrs at 37 degC by MTT assay; assay type: functional; settings: for IC50: HT-29, 24 h, read-out: ID50 (the source's name)
Summary of the method: (§2)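 Vero and HT-29 grown in DMEM/10% FBS, Hep2 in EMEM/10% FBS; seeded at 2 × 10^4 (Vero, Hep2) or 3 × 10^4 (HT-29) cells/mL; exposed 24 h to 0.2–50 µg/mL compound, final DMSO 1%; MTT 1 mg/mL 2 h at 37 °C, formazan in DMSO, OD 540 nm; % of DMSO control; ID50 by probit; triplicate wells, three repeats.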

HEp-2 [5] = assay: Cytotoxicity against human Hep2 cells after 24 hrs at 37 degC by MTT assay; assay type: functional; settings: for IC50: HEp-2, 24 h, read-out: ID50 (the source's name); summary of the method: as §2
[6] = (§3) Cytotoxicity against african green monkey Vero cells after 24 hrs at 37 degC by MTT assay; assay type: cell-based; settings: chlorocebus sabaeus, Vero cells; read-out: ID50; summary of the method: as §2
HT-29 [7] = assay: Induction of apoptosis in human HT-29 cells assessed as viable cell level after 24 hrs by annexin V-FITC and propidium iodide staining based flow cytometry; assay type: functional; summary of the method: as §1
Vero = assay: as §3; assay type: cell-based; settings: chlorocebus sabaeus, vero, 24 h; summary of the method: as §2
HEp-2 [8] = assay: Induction of apoptosis in human Hep2 cells assessed as viable cell level after 24 hrs by annexin V-FITC and propidium iodide staining based flow cytometry; assay type: functional
Summary of the method: (§4)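 Hep2 seeded at 2-3 × 10^6 per flask, treated 24 h at several concentrations; cisplatin 200 µM positive control; cells in HEPES pH 7.4/NaCl/CaCl2 buffer stained with annexin V-FITC 100 ng/mL and PI 0.1 µg/mL, 15 min room temperature, dark; flow cytometry quadrants; three experiments in duplicate.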

HEp-2 [9] = assay: Induction of apoptosis in human Hep2 cells assessed as early apoptotic cells level after 24 hrs by annexin V-FITC and propidium iodide staining based flow cytometry; assay type: functional; summary of the method: as §4
HEp-2 [10] = assay: Induction of apoptosis in human Hep2 cells assessed as late apoptotic cells level after 24 hrs by annexin V-FITC and propidium iodide staining based flow cytometry; assay type: functional; summary of the method: as §4
HEp-2 [11] = assay: Induction of apoptosis in human Hep2 cells assessed as necrotic cells level after 24 hrs by annexin V-FITC and propidium iodide staining based flow cytometry; assay type: functional; summary of the method: as §4

SMILES | Activity (HT-29 [1]) [%] | Activity (HT-29 [2]) [%] | Activity (HT-29 [3]) [%] | IC50 (Pseudomonas aeruginosa) [µg/mL] | IC50 (Escherichia coli) [µg/mL] | IC50 (Staphylococcus aureus) [µg/mL] | IC50 (Candida albicans) [µg/mL] | IC50 (HT-29 [4]) [µM] | ID50 (HEp-2 [5]) | CC50 at 24 h [6] [µM] | Activity (HT-29 [7]) [%] | ID50 (HT-29 [4]) | ID50 (Vero) | IC50 (HEp-2 [5]) [µM] | Activity (HEp-2 [8]) [%] | Activity (HEp-2 [9]) [%] | Activity (HEp-2 [10]) [%] | Activity (HEp-2 [11]) [%]
CC1(C)COP2(=NP(Cl)(Cl)=NP3(=N2)NCCCN3CCCCN2CCCNP23=NP2(=NP(Cl)(Cl)=N3)OCC(C)(C)CO2)OC1 (stereo unspecified) | 63.78 | 1.97 | 1.41 | > 250 | > 250 | > 250 | > 250 | 2.75 | inactive | 2.65 | 32.84 |  |  |  |  |  |  | 
c1ccc(NP2(Nc3ccccc3)=NP34=NP5(=N2)NCCCN5CCCCN3CCCN4)cc1 (stereo unspecified) | 80.1 | 0.35 | 1.35 | > 250 | > 250 | > 250 | > 250 | 4.58 | inactive | 6.55 | 18.2 |  |  |  |  |  |  | 
ClP1(Cl)=NP2(=NP(Nc3ccccc3)(Nc3ccccc3)=N1)NCCCN2CCCCN1CCCNP12=NP(Nc1ccccc1)(Nc1ccccc1)=NP(Cl)(Cl)=N2 (stereo unspecified) |  |  |  | > 250 | > 250 | > 250 | > 250 |  | inactive |  |  | inactive | Non-toxic |  |  |  |  | 
ClP1(Cl)=NP2(=NP(Sc3ccccc3)(Sc3ccccc3)=N1)NCCCN2CCCCN1CCCNP12=NP(Sc1ccccc1)(Sc1ccccc1)=NP(Cl)(Cl)=N2 (stereo unspecified) |  |  |  | > 250 | > 250 | > 250 | > 250 | 1.96 | inactive | 3.35 |  |  |  |  |  |  |  | 
FC1(F)COP2(=NP(Cl)(Cl)=NP3(=N2)NCCCN3CCCCN2CCCNP23=NP(Cl)(Cl)=NP2(=N3)OCC(F)(F)C(F)(F)CO2)OCC1(F)F (stereo unspecified) | 81.42 | 0.53 | 0.8 | > 250 | > 250 | > 250 | > 250 | 2.33 | inactive | 1.31 | 17.25 |  |  |  |  |  |  | 
FC1(F)COP2(Cl)=NP(Cl)(=NP3(=N2)NCCCN3CCCCN2CCCNP23=NP2(Cl)=NP(Cl)(=N3)OCC(F)(F)C(F)(F)CO2)OCC1(F)F (stereo unspecified) |  |  |  | > 250 | > 250 | > 250 | > 250 |  |  | 1.61 |  | inactive |  | 2.63 |  |  |  | 
CC1(C)COP2(=NP34=NP5(=N2)NCCCN5CCCCN3CCCN4)OC1 (stereo unspecified) |  |  |  | > 250 | > 250 | > 250 | > 250 |  |  | 5.88 |  | inactive |  | 3.23 | 19.39 | 77.29 | 3.32 | 0
FC1(F)COP2(=NP34=NP5(=N2)NCCCN5CCCCN3CCCN4)OCC1(F)F (stereo unspecified) |  |  |  | > 250 | > 250 | > 250 | > 250 |  |  | 5.41 |  | inactive |  | 3.39 | 32.78 | 60.78 | 5.34 | 1.1
